{
  "source": "paper PMC5965255",
  "about": "(Neoplasia (New York, N.Y.), 2016)",
  "key": {"[1]": {"experiment": "Solubility of DHA-dFdC", "type": "physicochemical", "how_it_was_run": "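Indirect aqueous solubility used isopropyl myristate (IPM)/water partitioning. Saturated IPM solution was centrifuged (14,000 rpm, 10 min) and the supernatant measured by HPLC after methanol dilution (A1). Water was added at Vwater/VIPM 10, vortexed 5 min, left 15 min and centrifuged (14,000 rpm, 15 min). The IPM layer was re-assayed (A2) and the partition coefficient calculated from A1, A2 and the volume ratio.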"}, "[2]": {"system": "dFdC-sensitive cancer cell lines", "details": "various dFdC-sensitive cancer cell lines; cited from earlier work"}, "[3]": {"system": "Panc-1-luc human pancreatic tumors implanted SC", "experiment": "Antitumor activity in mice with subcutaneous Panc-1-luc tumors", "type": "in vivo, athymic nude mice", "details": "IP twice a week; DHA-dFdC 50 mg/kg or molar equivalent doses", "how_it_was_run": "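Male athymic nude mice (6-8 weeks) received SC injections of 5 × 10^6 Panc-1-luc cells in DMEM/Matrigel 1:1 (v/v) in the right flank. At 5-7 mm tumours (day 5), mice were randomised into 5 groups (n = 5-6). Groups got IP test compound at 50 mg/kg or molar equivalents. The vehicle was Tween 80/ethanol/water 1:0.52:8.48 with 5% w/v mannitol (dFdC in 5% mannitol). Dosing was twice weekly, up to six times. Caliper volumes were V = ½ × L1 × L2 × L2.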"}, "[4]": {"system": "Panc-02 cells", "experiment": "MTT cytotoxicity assay", "type": "cell-based, mouse", "details": "Panc-02, high concentrations (10-100 μM)", "how_it_was_run": "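Cells seeded at 1500/well and left overnight at 37°C, 5% CO2. Treated with serial concentrations of test compound, dFdC, DHA or 1:1 molar dFdC+DHA (lipids in DMSO, dFdC in medium). Exposure: Panc-1-luc 24 h, Panc-02 48 h, BxPC-3 72 h. In a separate Panc-02 run, 10-100 μM for 4 h. Survival read by MTT; IC50 obtained by curve fitting.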"}, "[5]": {"system": "tumor cells in culture", "details": "many tumor cells in culture; cited from earlier work"}, "[6]": {"details": "cited from earlier work"}, "[7]": {"experiment": "Pancreatic tissue levels and biodistribution after IV injection", "type": "in vivo, BALB/c mice", "details": "mouse pancreas, IV 75 mg/kg, noncompartmental", "how_it_was_run": "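Healthy female BALB/c mice (17-20 weeks) received 75 mg/kg IV in Tween 80/ethanol/5% mannitol aqueous solution. Mice were euthanized at six time points from 5 to 300, n = 3-4 each. Pancreas was homogenized, extracted with ethyl acetate and analysed by HPLC: methanol/1% acetic acid 85:15, 1.2 ml/min, detection 300 nm.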"}, "[8]": {"system": "Panc-1-luc cells", "details": "cited from earlier work"}, "[9]": {"system": "orthotopic Panc-1-luc pancreatic tumors", "experiment": "Antitumor activity in mice with orthotopic Panc-1-luc tumors", "type": "in vivo, athymic nude mice", "how_it_was_run": "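Male athymic nude mice (6-8 weeks) received ~50 μl of Panc-1-luc cells (~2 × 10^7/ml in 1:1 DMEM/Matrigel) into the pancreas under isoflurane anaesthesia. After four weeks, randomised (n = 5-7) to test compound (Tween 80/ethanol/water, 5% w/v mannitol), dFdC at molar equivalent (~0.087 […], 5% mannitol) or untreated. IP twice weekly, seven doses in total. Tumours dissected and weighed 30 days after first dose.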"}},
  "data": [
    {"smiles": "CCCCCCCCCCCCCCCCCC(=O)Nc1ccn(C2OC(CO)C(O)C2(F)F)c(=O)n1", "note": "(centres unmarked) [4-(N)-stearoyl dFdC]", "values": [
      {"measurement": "Solubility in water", "setting": "[1]; direct method", "result": "1.38 ± 1.60", "unit": "µg/mL"},
      {"measurement": "Solubility in water", "setting": "[1]; indirect method (IPM/water partitioning), room temperature", "result": "1.39 ± 0.10", "unit": "µg/mL"},
      {"measurement": "Cytotoxicity compared with dFdC", "setting": "[2]", "result": "not significantly more cytotoxic than dFdC"}
    ]},
    {"smiles": "CC/C=C\\C/C=C\\C/C=C\\C/C=C\\C/C=C\\C/C=C\\CCC(=O)O", "note": "[DHA, Cis-4,7,10,13,16,19-docosahexaenoic acid]", "values": [
      {"measurement": "Tumor growth compared with vehicle control", "setting": "[3]", "result": "did not significantly inhibit the tumor growth"},
      {"measurement": "Cytotoxicity after 4 hours of coincubation", "setting": "[4]", "result": "did not show significant cytotoxicity"}
    ]},
    {"smiles": "CC/C=C\\C/C=C\\C/C=C\\C/C=C\\C/C=C\\C/C=C\\CCC(=O)O[C@@H](C(=O)O[C@H]1C[C@@]2(O)[C@@H](OC(=O)c3ccccc3)[C@@H]3[C@]4(OC(C)=O)CO[C@@H]4C[C@H](O)[C@@]3(C)C(=O)[C@H](OC(C)=O)C(=C1C)C2(C)C)[C@@H](NC(=O)c1ccccc1)c1ccccc1", "note": "[DHA-paclitaxel conjugate]", "values": [
      {"measurement": "Cytotoxicity compared with paclitaxel", "setting": "[5]", "result": "not more cytotoxic than paclitaxel alone"}
    ]},
    {"smiles": "Cl.Nc1ccn([C@@H]2O[C@H](CO)[C@@H](O)C2(F)F)c(=O)n1", "note": "[dFdC, 2′, 2′-difluorodeoxycytidine HCl]", "values": [
      {"measurement": "Loss of dFdC by deamination", "setting": "[6]; after intravenous administration", "result": "about 90%"},
      {"measurement": "Administered dFdC excreted in the urine", "setting": "[6]", "result": "More than 99%"},
      {"measurement": "Unchanged dFdC in the urine", "setting": "[6]", "result": 5, "unit": "%"},
      {"measurement": "Tumor growth compared with vehicle control", "setting": "[3]", "result": "did not significantly inhibit the tumor growth"},
      {"measurement": "AUC0 -∞ in pancreas", "setting": "[7]", "result": 787.71, "unit": "µg·min/g"},
      {"measurement": "Sensitivity of Panc-1 tumor cells", "setting": "[8]", "result": "resistant"},
      {"measurement": "Tumor growth", "setting": "[9]; IP twice a week, DHA-dFdC 50 mg/kg, dFdC molar equivalent", "result": "did not show significant activity"},
      {"measurement": "Cleaved lamin-A positive staining in tumors", "setting": "[9]; compared with untreated mice", "result": "not different from that in mice that were left untreated"}
    ]}
  ]
}
